ChEMBL document CHEMBL3227946, “Antianaphylactic agents. 1. 2-(Acylamino)oxazoles” (1979)
Calls of active or inactive are those of the source. No rule for the calls is given here.

Assays:
[1] = Antianaphylactic activity in ovalbumin sensitized albino guinea pig chopped lung assessed as inhibition of antigen-induced slow-reacting substance of anaphylaxis release at 10 ug/mL after 15 mins relative to control; assay type: functional, Cavia porcellus
Method in brief: (§1)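 Lungs were perfused with Tyrode's, chopped into 0.5-mm cubes and split into 100-mg aliquots. Aliquots were challenged with antigen ± compound and rocked at 37 °C for 15 min. Unchallenged controls gave spontaneous release. Supernatant histamine or SRS-A was bioassayed on guinea pig ileum against standards. Values are % inhibition, mean of four samples.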

[2] = Antianaphylactic activity in human chopped lung treated with atopic serum isolated from patients allergic to cocksfoot pollen assessed as inhibition of antigen-induced slow-reacting substance of anaphylaxis release at 10 ug/mL after 15 mins relative to control; assay type: functional; conditions: 0.25 h
Method in brief: (§2)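 Surgical human lung (bronchial carcinoma resections) was washed in Hank's, chopped into 0.5-mm cubes and incubated for 18 h at 18 °C with atopic serum from cocksfoot pollen-allergic patients. Tissue was washed, equilibrated in Tyrode's at 37 °C and challenged with saline pollen extract ± compound for 15 min. Histamine or SRS-A in the supernatant was bioassayed on guinea pig ileum. Values are % inhibition, mean of four samples.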

[3] = tested on: Rattus norvegicus; assay: Antianaphylactic activity in antiovalbumin IgE serum-treated Wistar rat at 2 x 100 mg/kg, po administered 2.5 hrs prior to ovalbumin challenge measured after 45 mins by passive cutaneous anaphylaxis test; assay type: functional, organism-based; set-up: dose 100 mg/kg; conditions: in the assay text read “2 hrs and again 30 mins prior to” for “2.5 hrs prior to”
Method in brief: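 Female Wistar rats, shaved and lightly anaesthetized, received an intradermal abdominal injection of diluted rat antiovalbumin IgE serum. After 24 h they were challenged iv with ovalbumin mixed with dye. Compound was given at 2 h and again at 30 min before challenge. Rats were killed 45 min after challenge and the blue area on the inner skin surface was measured.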

[4] = Antianaphylactic activity in ovalbumin sensitized albino guinea pig chopped lung assessed as inhibition of antigen-induced histamine release at 10 ug/mL after 15 mins relative to control; assay type: functional, Cavia porcellus; method in brief: as §1
[5] = Antianaphylactic activity in human chopped lung treated with atopic serum isolated from patients allergic to cocksfoot pollen assessed as inhibition of antigen-induced histamine release at 10 ug/mL after 15 mins relative to control; assay type: functional; conditions: 0.25 h; method in brief: as §2
[6] = tested on: Cavia porcellus; assay: (§3) Antianaphylactic activity in ovalbumin/ovalbumin aerosol sensitized guinea pig bronchospasm model assessed as ratio of mean collapse time after pretreatment with compound to mean collapse time of control animal at 2 x 100 mg/kg, po compound administered prior to antigen challenge by Herxheimer test; assay type: functional
Method in brief: (§4)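 Ovalbumin-sensitized male guinea pigs were exposed in a chamber to ovalbumin aerosol (1% w/v) until a convulsive cough; that time is the collapse time. Compound was given orally either 2 h before challenge or in two doses at 0.5 and 3 h before. Where used, mepyramine was given at 0.5 mg/kg sc 0.5 h before. Ratio is mean collapse time of treated animals over that of controls.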

[7] = tested on: Cavia porcellus; assay: as §3, with “with compound in presence of mepyramine to mean” for “with compound to mean”; assay type: functional; method in brief: as §4

SMILES: CCCCN(C(=O)C(C)C)c1nc(C)c(C)o1
- inhibition (INH) [1]: 43%
- inhibition at 10 µg/mL [2]: 43%
- Activity [3]: inactive
- inhibition (INH) [4]: 49%
- inhibition at 10 µg/mL [5]: 49%

SMILES: CCCCC(=O)N(c1nc(C)co1)C(C)C
- inhibition (INH) [1]: 0%
- inhibition at 10 µg/mL [2]: 0%
- Activity [3]: inactive
- inhibition (INH) [4]: 0%
- inhibition at 10 µg/mL [5]: 0%

SMILES: CCCCN(C(=O)CCC)c1nc(C)co1
- inhibition (INH) [1]: 52%
- inhibition at 10 µg/mL [2]: 88%
- Ratio [6]: 4.3
- Ratio [7]: 6.4
- Activity [3]: inactive
- inhibition (INH) [4]: 33%
- inhibition at 10 µg/mL [5]: 14%

SMILES: CCCCc1coc(N(CCCC)C(=O)C(C)C)n1
- inhibition (INH) [1]: 14%
- Activity [3]: inactive

SMILES: CCCCN(C(=O)C(C)(C)C)c1nc(C)co1
- inhibition (INH) [1]: 23%
- inhibition at 10 µg/mL [2]: 23%
- Ratio [6]: 4.4
- Ratio [7]: 7.7
- Activity [3]: inactive
- inhibition (INH) [4]: 0%
- inhibition at 10 µg/mL [5]: 37%

SMILES: C=CCN(C(=O)C(C)C)c1nc(C)co1
- inhibition (INH) [1]: 23%
- Activity [3]: inactive
- inhibition (INH) [4]: 42%

SMILES: CCC(C)N(C(=O)C(C)C)c1nc(C)co1 (stereo not drawn)
- inhibition (INH) [1]: 13%
- Activity [3]: inactive
- inhibition (INH) [4]: 3%

SMILES: Cc1coc(N(C(=O)C(C)C)C(C)C)n1
- inhibition (INH) [1]: 10%
- inhibition at 10 µg/mL [2]: 0%
- Activity [3]: inactive
- inhibition at 10 µg/mL [5]: 0%

SMILES: CCCC(=O)N(CC)c1nc(C)co1
- inhibition (INH) [1]: 13%
- Activity [3]: inactive
- inhibition (INH) [4]: 30%

SMILES: CCCCN(C(=O)C1CCCCC1)c1nc(C)co1
- inhibition (INH) [1]: 32%
- inhibition at 10 µg/mL [2]: 26%
- Activity [3]: inactive
- inhibition (INH) [4]: 27%
- inhibition at 10 µg/mL [5]: 29%

SMILES: CCCCCCN(C(=O)C(C)C)c1nc(C)co1
- inhibition (INH) [1]: 42%
- Activity [3]: inactive
- inhibition (INH) [4]: 18%

SMILES: CCCCN(C(=O)C1CCC1)c1nc(C)c(C)o1
- inhibition (INH) [1]: 10%
- Activity [3]: inactive
- inhibition (INH) [4]: 0%

SMILES: CCCCN(C(=O)C(C)C)c1nc(-c2ccccc2)co1
- inhibition (INH) [1]: 39%
- Activity [3]: inactive
- inhibition (INH) [4]: 23%

SMILES: CCCCN(C(=O)CC1CCCC1)c1nc(C)co1
- inhibition (INH) [1]: 22%
- inhibition at 10 µg/mL [2]: 0%
- Activity [3]: inactive
- inhibition (INH) [4]: 0%
- inhibition at 10 µg/mL [5]: 0%

SMILES: CCCCN(C(=O)C(C)C)c1ncc(CC)o1
- inhibition (INH) [1]: 35%
- Activity [3]: inactive
- inhibition (INH) [4]: 52%

SMILES: CCCCN(C(=O)CCC)c1nc(C)c(C)o1
- inhibition (INH) [1]: 37%
- Activity [3]: inactive
- inhibition (INH) [4]: 46%

SMILES: CCCCN(C(=O)C(C)CC)c1nc(C)co1 (stereo in doubt; 39) [listing 1 of 2 here]
- Activity [3]: inactive

SMILES: CCCCC(=O)N(CCC)c1nc(C)co1
- inhibition (INH) [1]: 55%
- inhibition at 10 µg/mL [2]: 38%
- Ratio [6]: 0.8
- Ratio [7]: 5.8
- Activity [3]: inactive
- inhibition (INH) [4]: 48%
- inhibition at 10 µg/mL [5]: 0%

SMILES: CCCCN(C(=O)C(C)CC)c1nc(C)co1 (stereo in doubt; 38) [listing 1 of 2 here]
- Activity [3]: inactive

SMILES: CCCCN(C(=O)C(C)C)c1nc(-c2ccc(Cl)cc2)co1
- inhibition (INH) [1]: 37%
- Activity [3]: inactive
- inhibition (INH) [4]: 44%

SMILES: CC(=O)N(C)c1nc(C)c(C)o1
- inhibition (INH) [1]: 17%
- Activity [3]: inactive

SMILES: CCCCN(C(=O)C(CC)CC)c1nc(C)co1
- inhibition (INH) [1]: 55%
- Activity [3]: inactive
- inhibition (INH) [4]: 29%

SMILES: CCCCN(C(C)=O)c1nc(C)c(C)o1
- inhibition (INH) [1]: 32%
- Activity [3]: inactive
- inhibition (INH) [4]: 13%

SMILES: CCCCN(C(=O)C(C)CC)c1nc(C)co1 (racemic) [listing 1 of 2 here]
- inhibition (INH) [1]: 76%
- inhibition at 10 µg/mL [2]: 36%
- inhibition (INH) [4]: 54%
- inhibition at 10 µg/mL [5]: 5%

SMILES: CCCCCN(C(=O)C(C)C)c1nc(C)co1
- inhibition (INH) [1]: 66%
- inhibition at 10 µg/mL [2]: 47%
- Activity [3]: inactive
- inhibition (INH) [4]: 28%
- inhibition at 10 µg/mL [5]: 14%

SMILES: CCCCN(C(=O)C(C)CC)c1nc(C)co1 (racemic) [listing 2 of 2 here]
- Activity [3]: inactive

SMILES: CCCCC(=O)N(CCCC)c1nc(C)co1
- inhibition (INH) [1]: 49%
- Activity [3]: inactive
- inhibition (INH) [4]: 21%

SMILES: CCCCN(C(=O)C(C)CC)c1nc(C)co1 (stereo in doubt; 39) [listing 2 of 2 here]
- inhibition (INH) [1]: 79%
- inhibition (INH) [4]: 30%

SMILES: CCCCN(C(=O)C1CC1)c1nc(C)co1
- inhibition (INH) [1]: 46%
- inhibition at 10 µg/mL [2]: 72%
- Ratio [6]: 12.2
- Ratio [7]: 13.9
- Activity [3]: inactive
- inhibition (INH) [4]: 22%
- inhibition at 10 µg/mL [5]: 0%

SMILES: CCCCCC(=O)N(CCC)c1nc(C)co1
- inhibition (INH) [1]: 47%
- inhibition at 10 µg/mL [2]: 47%
- Ratio [6]: 1.4
- Ratio [7]: 4.7
- Activity [3]: inactive
- inhibition (INH) [4]: 44%
- inhibition at 10 µg/mL [5]: 44%

SMILES: CCCCCCN(C(C)=O)c1nc(C)co1
- inhibition (INH) [1]: 8%
- inhibition at 10 µg/mL [2]: 15%
- Activity [3]: inactive
- inhibition at 10 µg/mL [5]: 13%

SMILES: C=CCN(C(=O)CCC)c1nc(C)co1
- inhibition (INH) [1]: 31%
- Activity [3]: inactive
- inhibition (INH) [4]: 51%

SMILES: CCCCN(C(=O)C(C)C)c1nc(C2CCCCC2)co1
- inhibition (INH) [1]: 0%
- Activity [3]: inactive

SMILES: CCC(C)CN(C(=O)C(C)C)c1nc(C)co1 (stereo not drawn)
- inhibition (INH) [1]: 37%
- Activity [3]: inactive
- inhibition (INH) [4]: 29%

SMILES: CCCCN(C(=O)C(C)C)c1nc(CC)co1
- inhibition (INH) [1]: 41%
- Activity [3]: inactive
- inhibition (INH) [4]: 20%

SMILES: Cc1coc(N(C)C(=O)C(C)C)n1
- inhibition (INH) [1]: 25%
- Activity [3]: inactive
- inhibition (INH) [4]: 61%

SMILES: CCCCN(C(=O)C(C)C)c1nc(C)co1 [ISAMOXOLE]
- inhibition (INH) [1]: 54%
- inhibition at 10 µg/mL [2]: 93%
- Ratio [6]: 4.6
- Ratio [7]: 5.9
- Activity [3]: inactive
- inhibition (INH) [4]: 38%
- inhibition at 10 µg/mL [5]: 23%

SMILES: CCCCN(C(=O)C(C)C)c1ncc(C2CCCCC2)o1
- inhibition (INH) [1]: 21%
- Activity [3]: inactive

SMILES: CCCCCN(C(=O)CC)c1nc(C)co1
- inhibition (INH) [1]: 41%
- Activity [3]: inactive
- inhibition (INH) [4]: 16%

SMILES: CCCC(=O)N(c1nc(C)co1)C(C)CC (stereo not drawn)
- inhibition (INH) [1]: 34%
- Activity [3]: inactive
- inhibition (INH) [4]: 6%

SMILES: CC(=O)N(C)c1nc(C)co1
- inhibition (INH) [1]: 9%
- Activity [3]: inactive
- inhibition (INH) [4]: 0%

SMILES: CCCCN(C(=O)C1CCCC1)c1nc(C)co1
- inhibition (INH) [1]: 66%
- inhibition at 10 µg/mL [2]: 69%
- Activity [3]: inactive
- inhibition (INH) [4]: 47%
- inhibition at 10 µg/mL [5]: 0%

SMILES: CCCC(=O)N(CC(C)CC)c1nc(C)co1 (stereo not drawn)
- inhibition (INH) [1]: 33%
- Activity [3]: inactive
- inhibition (INH) [4]: 35%

SMILES: CCCCCCC(=O)N(CCCC)c1nc(C)co1
- inhibition (INH) [1]: 8%
- Activity [3]: inactive

SMILES: CCCCN(C(=O)C(C)C)c1ncco1
- inhibition (INH) [1]: 44%
- Activity [3]: inactive
- inhibition (INH) [4]: 8%

SMILES: CCCCN(C(=O)C(C)CC)c1nc(C)co1 (stereo in doubt; 38) [listing 2 of 2 here]
- inhibition (INH) [1]: 63%
- inhibition (INH) [4]: 8%

SMILES: CCC(=O)N(c1nc(C)co1)C(C)C
- inhibition (INH) [1]: 17%
- inhibition at 10 µg/mL [2]: 0%
- Activity [3]: inactive
- inhibition at 10 µg/mL [5]: 0%

SMILES: CCCCN(C(=O)C1CCCCCC1)c1nc(C)co1
- inhibition (INH) [1]: 49%
- Activity [3]: inactive
- inhibition (INH) [4]: 0%

SMILES: CCCCN(C(=O)C(C)C)c1ncc(C)o1
- inhibition (INH) [1]: 52%
- Activity [3]: inactive
- inhibition (INH) [4]: 31%

SMILES: CCCCN(C(=O)Cc1ccccc1)c1nc(C)co1
- inhibition (INH) [1]: 31%
- Activity [3]: inactive
- inhibition (INH) [4]: 0%

SMILES: CCCC(=O)N(c1nc(C)co1)C1CCCCC1
- inhibition (INH) [1]: 29%
- Activity [3]: inactive
- inhibition (INH) [4]: 37%

SMILES: CN1CCC(=C2c3ccccc3CC(=O)c3sccc32)CC1.O=C(O)/C=C/C(=O)O [KETOTIFEN FUMARATE]
- inhibition (INH) [1]: 38%
- inhibition (INH) [4]: 37%

SMILES: CCN(C(=O)C(C)C)c1nc(C)c(C)o1
- inhibition (INH) [1]: 21%
- Activity [3]: inactive
- inhibition (INH) [4]: 13%

SMILES: CCCCN(C(C)=O)c1nc(C)co1
- inhibition (INH) [1]: 39%
- Activity [3]: inactive
- inhibition (INH) [4]: 26%
